# Data taken from ChEMBL document CHEMBL1275486, “Kinetic characterization of VIM-7, a divergent member of the VIM metallo-beta-lactamase family” (Antimicrob Agents Chemother, 2008).
# Assays:
# Details in all cases: 81-11963
# [1] = system: CC(=O)OCC1=C(C(=O)O)N2C(=O)[C@@H](NC(=O)Cc3cccs3)[C@H]2SC1; assay: (§1) Activity of Pseudomonas aeruginosa beta-lactamase VIM-2 by spectrophotometry
# Procedure, shortened: (§2)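 Recombinant enzyme was expressed in E. coli BL21(DE3) from pET-26b and purified from the periplasm to >99%, with concentration taken from A280. Hydrolysis was followed spectrophotometrically at 25°C in 50 mM sodium cacodylate pH 7.0 with 100 μM ZnCl2 and 0.1 mg/ml BSA. Km and kcat came from initial velocity versus substrate concentration. Some Km values were taken as competitive Ki against nitrocefin reporter.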
# [2] = system: CC(C)(O/N=C(\C(=O)N[C@@H]1C(=O)N2C(C(=O)[O-])=C(C[n+]3ccccc3)CS[C@H]12)c1csc(N)n1)C(=O)O; assay: as §1; procedure, shortened: as §2
# [3] = system: CC1(C)S[C@@H]2[C@H](NC(=O)C(C(=O)O)c3ccccc3)C(=O)N2[C@H]1C(=O)O; assay: as §1; procedure, shortened: as §2
# [4] = system: CC1(C)S[C@@H]2[C@H](NC(=O)Cc3ccccc3)C(=O)N2[C@H]1C(=O)O; assay: as §1; procedure, shortened: as §2
# [5] = system: CC1(C)S[C@@H]2[C@H](NC(=O)[C@H](N)c3ccccc3)C(=O)N2[C@H]1C(=O)O; assay: as §1; procedure, shortened: as §2
# [6] = system: CC1(C)S[C@@H]2[C@H](NC(=O)[C@H](NC(=O)N3CCNC3=O)c3ccccc3)C(=O)N2[C@H]1C(=O)O; assay: as §1; procedure, shortened: as §2
# [7] = system: CC1(C)[C@H](C(=O)O)N2C(=O)C[C@H]2S1(=O)=O; assay: as §1; procedure, shortened: as §2
# [8] = system: CCN1CCN(C(=O)N[C@@H](C(=O)N[C@@H]2C(=O)N3[C@@H]2SC(C)(C)[C@@H]3C(=O)O)c2ccccc2)C(=O)C1=O; assay: as §1; procedure, shortened: as §2
# [9] = system: CO/N=C(\C(=O)N[C@@H]1C(=O)N2C(C(=O)O)=C(COC(C)=O)CS[C@H]12)c1csc(N)n1; assay: as §1; procedure, shortened: as §2
# [10] = system: CO/N=C(\C(=O)N[C@@H]1C(=O)N2C(C(=O)O)=C(COC(N)=O)CS[C@H]12)c1ccco1; assay: as §1; procedure, shortened: as §2
# [11] = system: CO/N=C(\C(=O)N[C@@H]1C(=O)N2C(C(=O)[O-])=C(C[N+]3(C)CCCC3)CS[C@H]12)c1csc(N)n1; assay: as §1; procedure, shortened: as §2
# [12] = system: CO[C@@]1(NC(=O)C(C(=O)O)c2ccc(O)cc2)C(=O)N2C(C(=O)O)=C(CSc3nnnn3C)CO[C@@H]21; assay: as §1; procedure, shortened: as §2
# [13] = system: CO[C@@]1(NC(=O)Cc2cccs2)C(=O)N2C(C(=O)O)=C(COC(N)=O)CS[C@@H]21; assay: as §1; procedure, shortened: as §2
# [14] = system: C[C@@H](O)[C@H]1C(=O)N2C(C(=O)O)=C(S[C@@H]3CN[C@H](C(=O)N(C)C)C3)[C@H](C)[C@H]12; assay: as §1; procedure, shortened: as §2
# [15] = system: C[C@@H](O)[C@H]1C(=O)N2C(C(=O)O)=C(S[C@@H]3CN[C@H](C(=O)Nc4cccc(C(=O)O)c4)C3)[C@H](C)[C@H]12; assay: as §1; procedure, shortened: as §2
# [16] = system: C[C@H]1[C@H](NC(=O)/C(=N\OC(C)(C)C(=O)O)c2csc(N)n2)C(=O)N1S(=O)(=O)O; assay: as §1; procedure, shortened: as §2
# [17] = system: C[C@]1(Cn2ccnn2)[C@H](C(=O)O)N2C(=O)C[C@H]2S1(=O)=O; assay: as §1; procedure, shortened: as §2
# [18] = system: Cc1onc(-c2ccccc2Cl)c1C(=O)N[C@@H]1C(=O)N2[C@@H]1SC(C)(C)[C@@H]2C(=O)O; assay: as §1; procedure, shortened: as §2
# [19] = system: O=C(Cc1cccs1)N[C@@H]1C(=O)N2C(C(=O)O)=C(/C=C/c3ccc([N+](=O)[O-])cc3[N+](=O)[O-])CS[C@H]12; assay: as §1; procedure, shortened: as §2
# [20] = system: O=C(Cc1cccs1)N[C@@H]1C(=O)N2C(C(=O)[O-])=C(C[n+]3ccccc3)CS[C@H]12; assay: as §1; procedure, shortened: as §2
# [21] = system: O=C(O)[C@H]1/C(=C/CO)O[C@@H]2CC(=O)N21; assay: as §1; procedure, shortened: as §2
# [22] = system: CC(=O)OCC1=C(C(=O)O)N2C(=O)[C@@H](NC(=O)Cc3cccs3)[C@H]2SC1; assay: (§3) Ratio of Kcat to Km for Pseudomonas aeruginosa beta-lactamase VIM-2 by spectrophotometry; procedure, shortened: as §2
# [23] = system: CC(C)(O/N=C(\C(=O)N[C@@H]1C(=O)N2C(C(=O)[O-])=C(C[n+]3ccccc3)CS[C@H]12)c1csc(N)n1)C(=O)O; assay: as §3; procedure, shortened: as §2
# [24] = system: CC1(C)S[C@@H]2[C@H](NC(=O)C(C(=O)O)c3ccccc3)C(=O)N2[C@H]1C(=O)O; assay: as §3; procedure, shortened: as §2
# [25] = system: CC1(C)S[C@@H]2[C@H](NC(=O)Cc3ccccc3)C(=O)N2[C@H]1C(=O)O; assay: as §3; procedure, shortened: as §2
# [26] = system: CC1(C)S[C@@H]2[C@H](NC(=O)[C@H](N)c3ccccc3)C(=O)N2[C@H]1C(=O)O; assay: as §3; procedure, shortened: as §2
# [27] = system: CC1(C)S[C@@H]2[C@H](NC(=O)[C@H](NC(=O)N3CCNC3=O)c3ccccc3)C(=O)N2[C@H]1C(=O)O; assay: as §3; procedure, shortened: as §2
# [28] = system: CC1(C)[C@H](C(=O)O)N2C(=O)C[C@H]2S1(=O)=O; assay: as §3; procedure, shortened: as §2
# [29] = system: CCN1CCN(C(=O)N[C@@H](C(=O)N[C@@H]2C(=O)N3[C@@H]2SC(C)(C)[C@@H]3C(=O)O)c2ccccc2)C(=O)C1=O; assay: as §3; procedure, shortened: as §2
# [30] = system: CO/N=C(\C(=O)N[C@@H]1C(=O)N2C(C(=O)O)=C(COC(C)=O)CS[C@H]12)c1csc(N)n1; assay: as §3; procedure, shortened: as §2
# [31] = system: CO/N=C(\C(=O)N[C@@H]1C(=O)N2C(C(=O)O)=C(COC(N)=O)CS[C@H]12)c1ccco1; assay: as §3; procedure, shortened: as §2
# [32] = system: CO/N=C(\C(=O)N[C@@H]1C(=O)N2C(C(=O)[O-])=C(C[N+]3(C)CCCC3)CS[C@H]12)c1csc(N)n1; assay: as §3; procedure, shortened: as §2
# [33] = system: CO[C@@]1(NC(=O)C(C(=O)O)c2ccc(O)cc2)C(=O)N2C(C(=O)O)=C(CSc3nnnn3C)CO[C@@H]21; assay: as §3; procedure, shortened: as §2
# [34] = system: CO[C@@]1(NC(=O)Cc2cccs2)C(=O)N2C(C(=O)O)=C(COC(N)=O)CS[C@@H]21; assay: as §3; procedure, shortened: as §2
# [35] = system: C[C@@H](O)[C@H]1C(=O)N2C(C(=O)O)=C(S[C@@H]3CN[C@H](C(=O)N(C)C)C3)[C@H](C)[C@H]12; assay: as §3; procedure, shortened: as §2
# [36] = system: C[C@@H](O)[C@H]1C(=O)N2C(C(=O)O)=C(S[C@@H]3CN[C@H](C(=O)Nc4cccc(C(=O)O)c4)C3)[C@H](C)[C@H]12; assay: as §3; procedure, shortened: as §2
# [37] = system: C[C@]1(Cn2ccnn2)[C@H](C(=O)O)N2C(=O)C[C@H]2S1(=O)=O; assay: as §3; procedure, shortened: as §2
# [38] = system: Cc1onc(-c2ccccc2Cl)c1C(=O)N[C@@H]1C(=O)N2[C@@H]1SC(C)(C)[C@@H]2C(=O)O; assay: as §3; procedure, shortened: as §2
# [39] = system: O=C(Cc1cccs1)N[C@@H]1C(=O)N2C(C(=O)O)=C(/C=C/c3ccc([N+](=O)[O-])cc3[N+](=O)[O-])CS[C@H]12; assay: as §3; procedure, shortened: as §2
# [40] = system: O=C(Cc1cccs1)N[C@@H]1C(=O)N2C(C(=O)[O-])=C(C[n+]3ccccc3)CS[C@H]12; assay: as §3; procedure, shortened: as §2
# [41] = system: O=C(O)[C@H]1/C(=C/CO)O[C@@H]2CC(=O)N21; assay: as §3; procedure, shortened: as §2
substance,measurement,setting,value
Beta-lactamase VIM-2 (Pseudomonas aeruginosa) (from UniProt Q9K2N0),Km,[1],11 µM
same,kcat,[1],130 s⁻¹
same,Km,[2],72 µM
same,kcat,[2],3.6 s⁻¹
same,Km,[3],205 µM
same,kcat,[3],185 s⁻¹
same,Km,[4],70 µM
same,kcat,[4],280 s⁻¹
same,Km,[5],90 µM
same,kcat,[5],125 s⁻¹
same,Km,[6],200 µM
same,kcat,[6],200 s⁻¹
same,Km,[7],320 µM
same,kcat,[7],23 s⁻¹
same,Km,[8],125 µM
same,kcat,[8],300 s⁻¹
same,Km,[9],12 µM
same,kcat,[9],70 s⁻¹
same,Km,[10],20 µM
same,kcat,[10],8 s⁻¹
same,Km,[11],> 400 µM
same,kcat,[11],> 40 s⁻¹
same,Km,[12],55 µM
same,kcat,[12],90 s⁻¹
same,Km,[13],13 µM
same,kcat,[13],15 s⁻¹
same,Km,[14],2 µM
same,kcat,[14],5 s⁻¹
same,Km,[15],9 µM
same,kcat,[15],0.2 s⁻¹
same,Km,[16],> 1000 µM
same,kcat,[16],< 0.01 s⁻¹
same,Km,[17],875 µM
same,kcat,[17],28 s⁻¹
same,Km,[18],250 µM
same,kcat,[18],350 s⁻¹
same,Km,[19],18 µM
same,kcat,[19],770 s⁻¹
same,Km,[20],50 µM
same,kcat,[20],140 s⁻¹
same,Km,[21],> 5000 µM
same,kcat,[21],5.4 s⁻¹
same,kcat/Km,[22],1.2e+07 M⁻¹ s⁻¹
same,kcat/Km,[23],50000 M⁻¹ s⁻¹
same,kcat/Km,[24],900000 M⁻¹ s⁻¹
same,kcat/Km,[25],4e+06 M⁻¹ s⁻¹
same,kcat/Km,[26],1.4e+06 M⁻¹ s⁻¹
same,kcat/Km,[27],1e+06 M⁻¹ s⁻¹
same,kcat/Km,[28],72000 M⁻¹ s⁻¹
same,kcat/Km,[29],2.4e+06 M⁻¹ s⁻¹
same,kcat/Km,[30],5.8e+06 M⁻¹ s⁻¹
same,kcat/Km,[31],400000 M⁻¹ s⁻¹
same,kcat/Km,[32],100000 M⁻¹ s⁻¹
same,kcat/Km,[33],1.6e+06 M⁻¹ s⁻¹
same,kcat/Km,[34],1.2e+06 M⁻¹ s⁻¹
same,kcat/Km,[35],2.5e+06 M⁻¹ s⁻¹
same,kcat/Km,[36],22000 M⁻¹ s⁻¹
same,kcat/Km,[37],32000 M⁻¹ s⁻¹
same,kcat/Km,[38],1.4e+06 M⁻¹ s⁻¹
same,kcat/Km,[39],4.28e+07 M⁻¹ s⁻¹
same,kcat/Km,[40],2.8e+06 M⁻¹ s⁻¹
same,kcat/Km,[41],1100 M⁻¹ s⁻¹
